Only some compounds are listed: those with a hit (about 2.6% of all), similar ones and a draw of the others.
core dimer inh: blocks dimerization of HCV core protein. actives 0.33% (n = 300,000). TR-FRET GST/Flag-core106 dimerization, 1536-well. inhibition, % at 5 µM;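 active = inhibition above the mean of all tested compounds plus 3 SD, set per screening campaign, cut at about 45% in these data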
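System – GST-tagged and Flag-tagged HCV core protein residues 1-106 · Repeats – one well for each compound · Technique – TR-FRET 671 and 617 nm emission · Doses – one concentration, 5 µM, in 0.5% DMSO · Times – 4 h, 22.5 °C incubation · Also added – Eu donor and XL665 acceptor anti-tag antibodies · Measure – percent inhibition of core106 dimerization signal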
ABHD5-PLIN5 inh: ABHD5-PLIN5 protein interaction inhibition. actives 0.78% (n = 360,000). Q00G26+Q8WTS1. Split G. princeps luciferase complementation, luminescence, 4 h. inhibition, % at 4 µM. AID 602281;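 active = inhibition above the mean inhibition across every tested compound plus 3 SD, cut at about 22% in these data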;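 note: 0% = DMSO only wells and the 100% control is not disclosed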
rCAG RNA binder: binds r(CAG) RNA repeats | r(CAG) RNA repeat, TO-PRO-1 dye displacement fluorescence | inhibition, % at 3 µM | actives 1.3% (n = 370,000) | AID 651821;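 active = inhibition above the plate cutoff, the mean of all test compounds on that plate plus 3 SD, cut at about 35% in these data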;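 note: 0% = DMSO alone and 100% = 100 µM mitoxantrone as full dye displacement; higher means more dye released from RNA so lower well fluorescence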
NadD block: NadD (S. aureus) enzyme inhibition. purified NadD enzyme, colorimetric absorbance read-out. inhibition, % at 20 µM. actives 0.78% (n = 360,000). AID 602399; in the data active = inhibition above about 26%
ABHD5-PLIN5 conf: ABHD5-PLIN5 interaction inhibition, confirmed | biochemical ABHD5-PLIN5 interaction, luminescence | actives 67% (n = 2,200) | shares compounds with ABHD5-PLIN5 inh | inhibition, % at 4 µM; in the data active = inhibition above about 23%;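 note: 0% = DMSO vehicle wells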
HNF4 counter: counter-screen for ABHD5-PLIN5 inhibitors: HNF4 split-luciferase | actives 77% (n = 2,200) | AID 651674 | HNF4 dimerization, luminescence, biochemical | shares compounds with ABHD5-PLIN5 inh | inhibition, % at 4 µM;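 active = mean inhibition across replicate wells exceeding the computed hit threshold, cut at about 13% in these data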;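 note: light from luciferase halves that rejoin when HNF4 fusion proteins dimerize; 0% = DMSO only wells and the 100% control is not given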
An asterisk follows results filed as active; . = no result given.

SMILES	core dimer inh	ABHD5-PLIN5 inh	rCAG RNA binder	NadD block	ABHD5-PLIN5 conf	HNF4 counter
CC(C)[C@H](NC(=O)OC(C)(C)C)c1nnc(S(=O)(=O)Cc2c(F)cccc2Cl)o1	-4	71*	-9	0	85*	108*
CCC(Sc1ccc(C(=O)O)cc1)C(=O)O (centres undefined)	-2	3	-2	-6	.	.
CCC(C)NC(=O)Nc1ccc2c(c1)N(C)C(=O)c1ccccc1S2 (centres undefined)	0	46*	0	-2	60*	0
COC(=O)[C@]12C[C@H](CC(=O)NCC34CC5CC(CC(C5)C3)C4)C(=O)N(Cc3ccccc3)C1=C[C@H](C(C)C)O[C@@H]2C1CC1	.	.	6	.	.	.
CC(C)[C@@H](C)/C=C/[C@@H](C)[C@H]1CC[C@@H]2[C@]1(C)CCC1[C@]23C=C[C@]2(C[C@@H](O)CC[C@]12C)N(C(=O)Cc1ccccc1)O3 (some centres undefined)	.	.	3	.	.	.
Cc1ccc(/C=C/C(=O)Nc2ccc(Oc3ccccc3)cc2)o1	0	24*	8	3	10	39*
CC(=O)OCCCNc1cc(Sc2nc3ccccc3s2)c2nonc2c1[N+](=O)[O-]	2	-13	.	8	.	.
N=c1c(C(=O)NCc2ccco2)cc2c(=O)n3ccccc3nc2n1Cc1ccc(Cl)cc1	67*	26*	0	26	14	23*
O=C(CC(Sc1ccc(Br)cc1)C(=O)O)c1ccc(F)cc1 (centres undefined)	1	66*	9	-4	42*	80*
CCCCCCCCN1C(=O)[C@H](CC(=O)N2CCSCC2)C[C@@]2(C(=O)OC)CC(C)(C)CC=C12	.	-4	2	.	.	.
CN(Cc1ccco1)S(=O)(=O)c1nnc(NC(=O)c2ccccc2Cl)s1	18	30*	26	-5	46*	74*
COC(=O)c1ccc(N)c2c(N)ccc(C(=O)OC)c12	.	.	6	.	.	.
N#CC1=C(N)NC(=S)C(C(N)=O)C1c1ccccc1F (centres undefined)	-19	38*	1	-1	-11	84*
O=C(COC(=O)c1ccccc1Cl)NC1CCCCCC1	.	4	1	5	.	.
COc1ccc(-c2csc(NC3OC(=O)c4c3ccc(OC)c4OC)n2)cc1OC (centres undefined)	-2	34*	1	-2	63*	49*
Cc1ccc2nc(C(C)(C)C)c(Cc3ccsc3)n2c1	.	40*	5	5	55*	48*
COc1ccc(C(=O)CC(SCC(NC(C)=O)C(=O)O)c2ccc(Cl)cc2)cc1OC (centres undefined)	8	38*	7	-12	24*	20*
C[C@H](O)[C@@H]1C(=O)N2CCc3c([nH]c4c(-c5ccc6c(c5)OCO6)cccc34)[C@@H]2C[C@@H]1N(C)C(=O)Nc1ccccc1	.	.	4	.	.	.
CCN(CC)c1ccc(/C=C2/SC(=O)N(C(C)C)C2=O)o1	.	93*	1	7	73*	109*
CCCCOc1[nH]c2nc(-c3ccco3)n(Cc3ccco3)c(=N)c2c1C#N	8	48*	16	6	25*	47*
C=CCN1[C@H](CO)[C@H](c2ccc(C#CC3(O)CCCC3)cc2)[C@@H]1C#N	.	.	6	.	.	.
Cc1ccc2nc3c(cc(C(=O)NCc4ccco4)c(=N)n3Cc3ccco3)c(=O)n2c1	70*	33*	13	19	10	29*
Fc1cccc(Cc2c(-c3ccco3)nc3c(Cl)cc(C(F)(F)F)cn23)c1	.	53*	32	15	70*	83*
COc1ccccc1N1CCN(c2ncnc3n[nH]c(Br)c23)CC1	.	-3	6	8	.	.
Cn1c(=O)c2c(ncn2CC(=O)N/N=C/C=C/c2ccco2)n(C)c1=O	3	31*	4	-4	7	32*
SMILES	core dimer inh	ABHD5-PLIN5 inh	rCAG RNA binder	NadD block	ABHD5-PLIN5 conf	HNF4 counter
CC(=O)Nc1ccc(S(=O)(=O)Nc2nc3ccccc3nc2N2CCCCCC2)cc1	-1	-7	24	1	.	.
COC1=CC(=O)C=C(OC)C1=O	.	79*	2	-2	88*	105*
COc1nc(NC(C)C)nc(N(C#N)CN2C(=O)c3ccccc3S2(=O)=O)n1	2	26*	-6	-1	29*	26*
COc1cc(/C=C/C(=O)c2ccc(Cl)s2)cc(OC)c1O	-1	38*	.	3	74*	38*
Cc1ccc(C(=O)NCc2ccco2)cc1S(=O)(=O)N1CCCCC1	13	26*	8	0	13	8
O=C1C(Cl)=C(N2CCCCCC2)C(=O)N1c1ccccc1Cl	-5	-4	-1	-4	.	.
CC(C)CNC(=S)N1CCC(C(=O)c2ccc(Cl)cc2)CC1	.	6	1	-4	.	.
COc1cc(/C=C2\COC/C(=C\c3cc(OC)c(OC)c(OC)c3)C2=O)cc(OC)c1OC	.	47*	0	-9	101*	101*
CCc1ccc(/C=C/C(=O)c2ccc(S(=O)(=O)N(C)C)cc2)cc1	13	41*	0	1	92*	83*
Oc1ccc(/C=N/N(c2ccccc2)c2ccccc2)cc1O	16	-8	29	11	.	.
Fc1ccc(CN2CCN(c3ncc(Cc4ccccc4)cn3)CC2)c(Cl)c1	.	.	2	.	.	.
C=CCn1c(SCC(=O)N2CCOCC2)nc2scc(-c3ccco3)c2c1=O	15	33*	.	27	23*	49*
CCCCNC(=O)c1nc(C2CCN(S(=O)(=O)c3c(OC)cccc3OC)CC2)oc1-c1ccccc1	.	5	6	.	.	.
CCc1nc2c(OCc3c(C)noc3C)cccn2c1N(C=O)Cc1ccccc1	.	7	1	3	.	.
CCn1c(Cc2cccs2)nnc1SCC(=O)Nc1ccc(OCc2ccccc2)cc1	.	.	2	.	.	.
COC(=O)C1CN(Cc2cn(Cc3ccc(Cl)cc3)nn2)CCS(=O)(=O)N1Cc1ccc(Cl)cc1 (centres undefined)	.	.	5	.	.	.
COc1ccc(-c2nn(CCC(=O)O)cc2CCC(=O)O)cc1	-5	0	-1	-1	.	.
Cc1cccc(C(=O)N2CCC(C)(C(=O)NS(=O)(=O)C3CC3)C2)c1C (centres undefined)	.	4	3	4	.	.
Cc1cn([C@@H](CCCCNC(=O)OC(C)(C)C)C(=O)NCCCCCCCCCCC(=O)N2CCN(C(=O)OC(C)(C)C)CC2)nn1	8	24*	.	-2	3	-10
COC(=O)/C=c1/s/c(=C(/C#N)C(=O)N2CCOCC2)n(-c2ccccc2)c1=O	-5	-1	3	9	.	.
